Screens deposited in PubChem BioAssay by Johns Hopkins Ion Channel Center.
A selection: hits, their analogues and other compounds. The true share with any hit is near 3.5%.
RGS4 act = potentiators or activators of RGS4 | HEK293 M3R/inducible RGS4, carbachol calcium flux Fluo4; hits give low values | B-score at 10 µM | hit rate 0.92% among 310,000;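 active means B-score of the integrated calcium signal more than 4 SD below the library mean, with starting fluorescence not abnormally high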;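 further: negative B-score means reduced calcium response which marks RGS4 activation or potentiation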
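Assay system: Inducible-RGS4 HEK293 cells carrying M3 receptor | Schedule: Compound preincubation 20 min at room temperature before agonist | Signal: Kinetic calcium fluorescence imaging with Fluo4-AM dye, 2 µM | Read-out basis: B score from integrated fluorescence ratio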
MrgX1 PAM = allosterically activates human MrgX1 receptor signaling; hit rate 0.63% among 310,000; Q96LB2; MrgX1-HEK293, Fluo-4 calcium flux, FDSS; hits give high values; B-score at 10 µM;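 active means plate-corrected calcium response at least 3 library SD above typical, normal starting fluorescence, not activating the receptor alone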;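 further: compound read alongside a low EC10 to EC30 dose of BAM8-22 agonist; peak minus trough fluorescence over baseline measured at the second addition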
Target sequence (Q96LB2 whole entry, looked up): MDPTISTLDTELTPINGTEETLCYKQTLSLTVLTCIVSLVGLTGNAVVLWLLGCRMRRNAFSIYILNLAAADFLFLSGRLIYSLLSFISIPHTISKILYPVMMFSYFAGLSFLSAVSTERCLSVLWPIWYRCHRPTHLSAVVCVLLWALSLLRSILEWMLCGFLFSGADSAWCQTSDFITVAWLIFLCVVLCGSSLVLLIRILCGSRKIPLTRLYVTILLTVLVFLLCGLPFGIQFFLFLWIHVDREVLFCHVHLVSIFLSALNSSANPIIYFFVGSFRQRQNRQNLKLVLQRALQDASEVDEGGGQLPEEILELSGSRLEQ
RGS4 block = inhibitors of human RGS4; P49798; HEK293 M3R/RGS4 inducible, Fluo-4 calcium flux; hits give high values; triggered by carbachol at its EC20; B-score at 10 µM; hit rate 0.45% among 310,000;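 active means B-score, a plate-corrected calcium signal, over three deviations above library mean, with baseline fluorescence within five deviations of library mean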;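 further: RGS4 expression induced by doxycycline in cells with stable M3 receptor; B-score is computed from the integrated fluorescence ratio over baseline after carbachol; higher B-score means a larger calcium signal and so more RGS4 inhibition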
Target sequence (P49798 whole entry, looked up): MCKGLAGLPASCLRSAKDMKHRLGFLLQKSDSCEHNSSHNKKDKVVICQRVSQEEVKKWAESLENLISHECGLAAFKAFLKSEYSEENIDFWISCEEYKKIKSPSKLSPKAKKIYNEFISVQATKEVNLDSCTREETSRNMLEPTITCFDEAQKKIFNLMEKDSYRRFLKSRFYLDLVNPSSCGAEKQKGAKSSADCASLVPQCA
MrgX1 antagonist = human MrgX1 receptor antagonism, primary screen; Q96LB2; AID 588676; B-score at 10 µM; hit rate 1.3% among 310,000; MRGX1-HEK293 calcium flux, Fluo-4, BAM8-22 antagonism; hits give low values;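 active means calcium-response B-score plate-corrected more than 3 library SD below zero, starting fluorescence within 5 deviations, no agonist response on first addition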;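 further: peak minus trough fluorescence over baseline after final BAM8-22 challenge near maximal dose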
MrgX1 agonist = agonists of human MrgX1 receptor | Q96LB2 | MrgX1-HEK293 cells, Fluo-4 calcium fluorescence, agonist mode; hits give high values | B-score at 10 µM | hit rate 0.44% among 310,000;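 active means calcium response B-score plate-corrected fluorescence ratio at least 3 library SD, with starting fluorescence B-score inside 5 SD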
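Material – MrgX1-expressing HEK293 cells · Input – 15,000 cells seeded per well · Dosing – compound as first of three additions · Times – overnight seeding, then 1 h dark dye loading · Measured by – kinetic Fluo-4 NW fluorescence of intracellular calcium · Read-out – B-scored fluorescence response ratio · Benchmarks – positive and negative control wells on each plate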
MrgX1 allo conf = reconfirmed allosteric activator of human MrgX1 receptor. activation (ratio percentage), % at 10 µM. MrgX1-HEK293, Fluo-4 calcium fluorescence, FDSS. hit rate 13% among 1,200. shares compounds with MrgX1 PAM;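 active means ratio at least 3 SD above the weak peptide control, stable starting fluorescence, no direct agonism earlier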;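 further: compound followed by low BAM8-22 agonist challenge near EC20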
HEK293 Ca flux = activity in parental HEK293 cells lacking MrgX1; shares compounds with MrgX1 antagonist; Fluo-4 calcium fluorescence, FDSS; fluorescence ratio F(max-min)/F0 at 10 µM; hit rate 2% among 4,000;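 active means duplicate-averaged calcium fluorescence ratio at least three times the standard deviation of buffer wells, a nonspecific response in parental cells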
HEK293 Ca counter = activity in parental HEK293 cells without MrgX1 | shares compounds with MrgX1 antagonist | parental HEK293 calcium flux, Fluo-4 fluorescence ratio; hits give high values | fluorescence ratio F(max-min)/F0 at 10 µM | hit rate 0.4% among 4,000 | AID 624114;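 active means calcium fluorescence ratio, averaged over duplicates, at least 3 SD of the buffer-well ratio, meaning a nonspecific response in receptor-free cells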;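 further: untransfected parental HEK293 lacking MrgX1 used as counterscreen for MrgX1 allosteric activators; fluorescence change taken during the second addition on a kinetic imager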
HEK293 Ca cntr2 = activity in parental HEK293 cells lacking MrgX1 receptor. shares compounds with MrgX1 antagonist. Fluo-4 calcium fluorescence (FDSS); hits give high values. fluorescence ratio F(max-min)/F0 at 10 µM. hit rate 8.7% among 4,000;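 active means calcium fluorescence ratio at least three times the spread of buffer wells, meaning a non-specific response in parental cells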
* = called active by the depositor.

For Cc1c(/C=N/NC(N)=O)c2ccccn2c1C(=O)c1ccncc1 the results were RGS4 act inactive, MrgX1 PAM inactive, RGS4 block inactive, MrgX1 antagonist inactive and MrgX1 agonist inactive.
`COc1ccc(NC(=O)CCS(=O)(=O)c2cccc3nonc23)cc1Cl` gave RGS4 act inactive, MrgX1 PAM inactive, RGS4 block inactive, MrgX1 antagonist inactive and MrgX1 agonist inactive.
Screening Cn1c(=O)[nH]c(=O)c2c1nc(N1CCNCC1)n2Cc1ccccc1Cl returned RGS4 act inactive, MrgX1 PAM 10.4*, RGS4 block inactive, MrgX1 antagonist inactive, MrgX1 agonist inactive, MrgX1 allo conf inactive, HEK293 Ca flux inactive, HEK293 Ca counter inactive and HEK293 Ca cntr2 inactive.
For O=C(CNC(=O)c1ccccc1F)Nc1ccccc1C(F)(F)F the results were RGS4 act inactive, MrgX1 PAM inactive, RGS4 block inactive, MrgX1 antagonist inactive and MrgX1 agonist inactive.
For O=C(Nc1ccccc1F)Oc1cccc(OC(=O)Nc2ccccc2F)c1 the results were RGS4 act inactive, MrgX1 PAM 7.53*, RGS4 block inactive, MrgX1 antagonist inactive, MrgX1 agonist inactive, MrgX1 allo conf inactive, HEK293 Ca flux inactive, HEK293 Ca counter inactive and HEK293 Ca cntr2 inactive.
For O=C(O)c1cccc(N2C(=O)c3ccc4c5c(ccc(c35)C2=O)C(=O)N(c2cccc(C(=O)O)c2)C4=O)c1 the results were RGS4 act inactive, MrgX1 PAM 6.99*, RGS4 block inactive, MrgX1 antagonist inactive, MrgX1 agonist inactive, MrgX1 allo conf inactive, HEK293 Ca flux inactive, HEK293 Ca counter inactive and HEK293 Ca cntr2 inactive.
COc1ccc(CN2CCN(C(=O)c3cccc4ccccc34)CC2)c(OC)c1OC was read as RGS4 act inactive, MrgX1 PAM inactive, RGS4 block inactive, MrgX1 antagonist inactive and MrgX1 agonist inactive.
O=C(OCC(=O)N1CCCC1)c1ccc(S(=O)(=O)Nc2ccccc2)cc1 was read as RGS4 act inactive, MrgX1 PAM 12.2*, RGS4 block inactive, MrgX1 antagonist inactive, MrgX1 agonist inactive, MrgX1 allo conf inactive, HEK293 Ca flux inactive, HEK293 Ca counter inactive and HEK293 Ca cntr2 inactive.
Oc1ccc(C2C=C(c3ccc(F)cc3)Nc3ncnn32)cc1 (stereo unspecified) was read as RGS4 act inactive and RGS4 block inactive.
For COc1ccc(CCn2c(N)c(C(=O)NCc3ccco3)c3nc4ccccc4nc32)cc1 the results were RGS4 act inactive, MrgX1 PAM inactive, RGS4 block inactive, MrgX1 antagonist inactive and MrgX1 agonist inactive.
Cc1cnn(-c2cc(Oc3ccccc3)ncn2)c1 was read as RGS4 act inactive, MrgX1 PAM 8.77*, RGS4 block inactive, MrgX1 antagonist inactive, MrgX1 agonist inactive, MrgX1 allo conf inactive, HEK293 Ca flux inactive, HEK293 Ca counter inactive and HEK293 Ca cntr2 inactive.
C/C(=N\NC(=O)c1nc2ccccn2c1C)c1cc2ccccc2o1 was read as RGS4 act inactive, MrgX1 PAM inactive, RGS4 block inactive, MrgX1 antagonist inactive and MrgX1 agonist inactive.
Cc1ccc(NC(=O)c2ccc(NS(=O)(=O)c3c(C)noc3C)cc2)cc1C was read as RGS4 act inactive, MrgX1 PAM 13.4*, RGS4 block inactive, MrgX1 antagonist inactive, MrgX1 agonist inactive, MrgX1 allo conf 2.3%*, HEK293 Ca flux inactive, HEK293 Ca counter inactive and HEK293 Ca cntr2 inactive.
`CC1Cc2ccccc2N1C(=O)C1CCCN(S(=O)(=O)c2cccc3cccnc23)C1` (stereo unspecified) gave MrgX1 PAM 8.91*, MrgX1 antagonist inactive, MrgX1 agonist inactive, MrgX1 allo conf 8.6%*, HEK293 Ca flux inactive, HEK293 Ca counter inactive and HEK293 Ca cntr2 inactive.
For Fc1ccc(/C=N/N2CCN(Cc3ccccc3)CC2)cc1 the results were RGS4 act inactive, MrgX1 PAM inactive, RGS4 block inactive, MrgX1 antagonist inactive and MrgX1 agonist inactive.
`COc1ccccc1C(=O)OCC(=O)Nc1ccccc1OC(F)F` gave RGS4 act inactive, MrgX1 PAM 7.35*, RGS4 block inactive, MrgX1 antagonist inactive, MrgX1 agonist inactive, MrgX1 allo conf inactive, HEK293 Ca flux inactive, HEK293 Ca counter inactive and HEK293 Ca cntr2 inactive.
Screening CNC(=O)[C@H]1O[C@@H](n2cnc3c(NCc4cccc(I)c4)ncnc32)[C@H](O)[C@@H]1O returned MrgX1 PAM 10.5*, MrgX1 antagonist inactive, MrgX1 agonist inactive, MrgX1 allo conf inactive, HEK293 Ca flux inactive, HEK293 Ca counter inactive and HEK293 Ca cntr2 inactive.
CC(=O)c1c(-c2ccc(C)cc2)nc2c3ccccc3ccn12 was read as RGS4 act inactive, MrgX1 PAM 6.79*, RGS4 block inactive, MrgX1 antagonist inactive, MrgX1 agonist inactive, MrgX1 allo conf 15.5%*, HEK293 Ca flux inactive, HEK293 Ca counter inactive and HEK293 Ca cntr2 inactive.
For N#Cc1c(/N=C/C=C/c2ccccc2)sc2c1CCCC2 the results were RGS4 act inactive, MrgX1 PAM 8*, RGS4 block inactive, MrgX1 antagonist inactive, MrgX1 agonist inactive, MrgX1 allo conf inactive, HEK293 Ca flux inactive, HEK293 Ca counter inactive and HEK293 Ca cntr2 inactive.
Screening CCN(CC)C(=O)C(=O)c1c(-c2ccccc2)[nH]c2ccccc12 returned RGS4 act inactive, MrgX1 PAM 14.6*, RGS4 block inactive, MrgX1 antagonist inactive, MrgX1 agonist inactive, MrgX1 allo conf inactive, HEK293 Ca flux inactive, HEK293 Ca counter inactive and HEK293 Ca cntr2 inactive.
CCCCn1c(SCC(=O)Nc2cc(C)on2)nnc1-c1cccs1 was read as RGS4 act inactive, MrgX1 PAM 6.76*, RGS4 block inactive, MrgX1 antagonist inactive, MrgX1 agonist inactive, MrgX1 allo conf inactive, HEK293 Ca flux inactive, HEK293 Ca counter inactive and HEK293 Ca cntr2 inactive.
`Cc1ccc(S(=O)(=O)/N=C(/Nc2cccc(O)c2)c2ccccc2)cc1` gave RGS4 act inactive, MrgX1 PAM inactive, RGS4 block inactive, MrgX1 antagonist inactive and MrgX1 agonist inactive.
Screening O=C(COC(=O)Cc1c(Cl)cccc1Cl)NCCC1=CCCCC1 returned RGS4 act inactive, MrgX1 PAM inactive, RGS4 block inactive, MrgX1 antagonist inactive and MrgX1 agonist inactive.
